From PMC5405180 (EBioMedicine, 2017)
Where a SMILES comes first, the peptide text is derived from it. The star is where a group is joined. Cbz = O=C(OCc1ccccc1)*

Columns and labels:
[1] = molecular target: NF-κB p65 binding to Nfat5 promoter 1 (Homo sapiens, UniProt Q04206); assay: Electrophoretic mobility shift assay; details: recombinant p65 400 ng; KRN2 5, 20, 50 μM; MG132 20 μM
[2] = Pharmacokinetic profile in rats; format: in vivo; details: rat
How it was run: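 Rats were dosed intravenously or orally and plasma concentration–time profiles were obtained. Half-life came from the oral profile. Oral bioavailability (F%) was calculated from oral versus intravenous exposure.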

[3] = system: mice with collagen-induced arthritis (CIA); assay: Collagen-induced arthritis; format: in vivo
[4] = system: NFAT5; assay: NFAT5-dependent GFP reporter assay; format: cell-based, murine; details: for IC50: Mus musculus, RAW264.7, read-out: IC50, NFAT5-dependent reporter activity
How it was run: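 Cells were stimulated with LPS (1 μg/ml) for 20 h alongside graded test compound or BBR. GFP was read by flow cytometry and expressed as % ΔMFI = (treated MFI − untreated MFI) × 100 / untreated MFI.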

[5] = system: RAW 264.7 macrophages; assay: Pro-inflammatory NFAT5 target gene expression in LPS-stimulated RAW 264.7; format: cell-based, murine
[6] = system: splenocytes of CIA mice; assay: LPS-stimulated splenocytes from treated CIA mice; format: in vivo; details: splenocytes of CIA mice treated orally, LPS 1 μg/ml 24 h
How it was run: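 CIA was induced in mice by CII/CFA immunization with a CII/IFA boost. Mice received oral test compound at 15 or 60 mg/kg on alternate days, or vehicle. Splenocytes from these mice were cultured with LPS (1 μg/ml) for 24 h.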

[7] = system: NFAT5; assay: High salt-induced NFAT5 and tonicity-inducible gene expression in RAW 264.7; format: cell-based, murine; details: for high salt-induced increase in NFAT5 mRNA and protein: RAW 264.7, NaCl 45 mM 12 h, KRN2 1 μM, SB203580 5 μM
[8] = system: murine splenocytes; assay: LPS-stimulated murine splenocytes; format: cell-based; details: total splenocytes of mice, LPS 1 μg/ml 24 h, 0.8 μM
[9] = system: murine peritoneal macrophages; assay: LPS-stimulated murine peritoneal macrophages; format: cell-based; details: 0.8 μM
[10] = system: NFAT1; assay: NFAT promoter reporter assay; format: cell-based, human; details: HEK293 cells stimulated with PMA, 1 μM
[11] = system: adjuvant-induced arthritis (AIA) in mice; assay: Adjuvant-induced arthritis; format: in vivo
How it was run: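 AIA induced in 8-week-old C57BL/6 mice with 2 mg CFA given intradermally. Test compound was given at 3 mg/kg i.p. daily for 2 weeks, with PBS as vehicle. Ankle and footpad thickness were tracked over the 2 weeks (6 mice/group, mean ± SD). Joints were fixed in […] for 1 day and decalcified in 5% formic acid for 2 weeks. Sections were blocked with 10% goat serum, then stained overnight at 4 °C with anti-F4/80 (1/50), biotinylated anti-rabbit IgG, streptavidin-peroxidase and DAB.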

[12] = system: murine peritoneal macrophages; assay: High salt-stimulated murine peritoneal macrophages; format: cell-based; details: NaCl 45 mM 6 h, 0.8 μM
[13] = system: NFAT5; assay: LPS-induced NFAT5 expression and nuclear translocation; format: cell-based, murine
[14] = molecular target: NF-κB p65 binding to the Nfat5 promoter (Mus musculus, UniProt Q04207); assay: ChIP assay; format: cell-based, murine; details: RAW 264.7, 1 μM, LPS 1 μg/ml 12 h
How it was run: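 RAW 264.7 cells were pretreated with test compound (1 μM) for 1 h, then given LPS (1 μg/ml) for 12 h. Cells were fixed in 1% formaldehyde for 10 min at 37 °C, nuclei isolated and chromatin sonicated, with an input aliquot kept. Immunoprecipitation used anti-p65. DNA was extracted with phenol/chloroform, ethanol-precipitated and PCR-amplified with Nfat5 promoter primers; Nfat5 exon primers served as negative control. Three independent experiments.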

[15] = system: ELK; assay: ELK promoter reporter assay; format: cell-based; details: 1 µM test compound
[16] = system: RAW 264.7 cells; assay: NO production; format: cell-based, murine; details: RAW 264.7, LPS 1 μg/ml 24 h, Griess assay
How it was run: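 RAW 264.7 macrophages were kept in RPMI 1640 with 10% FBS. Cells were preincubated for 1 h with graded test compound, then stimulated with LPS (1 μg/ml) for 24 h. Supernatant was mixed with an equal volume of Griess reagent for 15 min at room temperature to give nitrite. Three independent experiments, each in triplicate, mean ± SD.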

[17] = system: NF-κB p65; assay: p65 phosphorylation/translocation and IκB degradation; format: cell-based, murine; details: RAW 264.7, LPS 1 µg/ml
How it was run: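 RAW 264.7 cells were incubated in cytoplasmic lysis buffer for 15 min on ice and centrifuged; the supernatant was taken as the cytosolic fraction. The pellet was taken up in nuclear lysis buffer and spun for 20 min at 12,000 rpm. Fractions were run on SDS-PAGE, transferred to nitrocellulose and probed for p65, with NMP p84 and α-tubulin as fraction markers, using ECL detection. Whole-cell lysates were prepared in RIPA buffer for 15 min at 4 °C and protein measured by Bradford assay.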

[18] = system: ROS; assay: ROS production by flow cytometry; format: cell-based, murine; details: RAW 264.7, LPS 1 µg/ml, KRN2 0.8 µM
[19] = system: CREB; assay: CREB promoter reporter assay; format: cell-based; details: 1 µM test compound
[20] = system: p38 MAPK; assay: p38 MAPK activity; format: cell-based; details: RAW 264.7, LPS 1 µg/ml, KRN2 0.8 µM
[21] = system: NFAT5 promoter; assay: Nfat5 promoter GFP reporter assay; format: cell-based, murine; details: RAW 264.7, 1 μM
How it was run: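 RAW 264.7 cells carried a GFP reporter containing two NF-κB binding sites from upstream of the Nfat5 gene. Cells were preincubated with test compound (1 μM) for 1 h, then stimulated for 20 h with either LPS (1 μg/ml) or NaCl (45 mM). GFP was measured by flow cytometry as % ΔMFI relative to untreated cells. Three independent experiments.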

[22] = 3 mg/kg peritoneally, versus vehicle

NF-κB p65 binding to Nfat5 promoter 1, sequence (Q04206 whole entry): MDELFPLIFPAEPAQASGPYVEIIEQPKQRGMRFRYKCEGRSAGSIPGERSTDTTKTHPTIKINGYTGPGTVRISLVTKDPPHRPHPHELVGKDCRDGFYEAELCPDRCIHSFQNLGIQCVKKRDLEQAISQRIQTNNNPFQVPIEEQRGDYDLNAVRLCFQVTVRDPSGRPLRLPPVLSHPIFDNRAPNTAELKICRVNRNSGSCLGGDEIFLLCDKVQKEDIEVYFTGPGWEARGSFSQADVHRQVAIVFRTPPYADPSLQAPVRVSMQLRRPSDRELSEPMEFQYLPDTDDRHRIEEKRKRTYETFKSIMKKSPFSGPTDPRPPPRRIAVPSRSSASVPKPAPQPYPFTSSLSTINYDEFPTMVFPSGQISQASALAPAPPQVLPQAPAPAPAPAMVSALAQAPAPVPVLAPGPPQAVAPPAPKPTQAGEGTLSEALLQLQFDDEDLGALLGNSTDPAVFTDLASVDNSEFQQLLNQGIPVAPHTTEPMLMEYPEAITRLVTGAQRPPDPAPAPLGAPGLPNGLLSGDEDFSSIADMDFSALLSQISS
NF-κB p65 binding to the Nfat5 promoter, sequence (Q04207 whole entry): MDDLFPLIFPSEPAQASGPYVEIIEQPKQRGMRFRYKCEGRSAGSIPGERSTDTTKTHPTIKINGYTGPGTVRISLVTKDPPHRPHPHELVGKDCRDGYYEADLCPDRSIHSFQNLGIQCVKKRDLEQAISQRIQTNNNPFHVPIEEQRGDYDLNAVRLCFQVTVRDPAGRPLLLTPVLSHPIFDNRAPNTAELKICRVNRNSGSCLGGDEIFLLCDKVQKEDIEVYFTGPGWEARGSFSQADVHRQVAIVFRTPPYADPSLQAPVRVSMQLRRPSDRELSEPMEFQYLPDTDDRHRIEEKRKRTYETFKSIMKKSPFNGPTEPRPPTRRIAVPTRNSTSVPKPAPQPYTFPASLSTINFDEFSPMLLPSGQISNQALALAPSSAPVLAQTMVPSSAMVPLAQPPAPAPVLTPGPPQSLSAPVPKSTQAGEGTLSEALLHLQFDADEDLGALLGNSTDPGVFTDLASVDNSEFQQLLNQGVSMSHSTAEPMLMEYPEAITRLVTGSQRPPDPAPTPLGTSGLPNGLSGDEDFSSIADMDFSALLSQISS

CC(C)C[C@@H](C=O)NC(=O)[C@H](CC(C)C)NC(=O)[C@H](CC(C)C)NC(=O)OCc1ccccc1 [MG132, reference compound] (Cbz-Leu-Leu-Leu-aldehyde)
NF-κB p65 binding to Nfat5 promoter 1 [1]: did not affect it

COc1ccc2c(Cc3ccccc3F)c3n(c(=O)c2c1OC)CCc1cc2c(cc1-3)OCO2 [KRN5, 13-(2-Fluorobenzyl)-9,10-dimethoxy-5,6-dihydro-8H-[1,3]dioxolo[4,5-g]isoquinolino[3,2-a]isoquinolin-8-one]
half-life ([2]; plasma, po): > 8 h | efficacy in suppressing arthritis compared to methotrexate ([3]; oral 60 mg/kg, methotrexate 5 mg/kg orally twice a week): more potent | arthritis severity ([3]; oral 15 and 60 mg/kg every other day for 3 weeks from day 21): dose-dependently mitigated | serum anti-type II collagen IgG ([3]; oral, day 44): significantly decreased | side effects ([3]; oral, throughout the experiments (data not shown)): no side effects were noted | IC50 [4]: 750 nM | expressions of NFAT5, IL-6, MCP-1, and GM-CSF ([5]; RAW 264.7, 1 μM, LPS 1 μg/ml 24 h): inhibited | NFAT5 expression in spleen cells stimulated by LPS [6]: reduced

C[S+]([O-])c1ccc(-c2nc(-c3ccncc3)c(-c3ccc(F)cc3)[nH]2)cc1 (stereo not drawn) [SB253580, reference compound]
high salt-induced increase in NFAT5 mRNA and protein [7]: completely blocked

COc1ccc2cc3[n+](cc2c1OC)CCc1cc2c(cc1-3)OCO2 [Berberine, reference compound]
IC50 [4]: 4000 nM

COc1ccc2c(Cc3ccccc3F)c3[n+](cc2c1OC)CCc1cc2c(cc1-3)OCO2.[Br-] [KRN2, 13-(2-Fluorobenzyl)-9,10-dimethoxy-5,6-dihydro-[1,3]dioxolo[4,5-g]isoquinolino[3,2-a]isoquinolin-7-ium bromide]
high salt-induced increase in NFAT5 mRNA and protein [7]: did not repress | mRNA expression levels of Ar and Bgt ([7]; RAW 264.7 stimulated with high salt (NaCl 45 mM 12 h), 0.8 μM): had no effect | iNOS, IL-6, and TNF-α expressions [8]: decreases | plasma level after oral administration ([2]; oral administration): not detectable | LPS-stimulated increase in NFAT5 protein and mRNA [9]: mitigated | expression levels of Il6 and Tnf ([9]; LPS): decreased | NFAT1-dependent reporter activity [10]: only slightly inhibited | number of anti-F4/80+ cells infiltrated in joints ([11]; 3 mg/kg peritoneally): declined | paw swelling (ankle and footpad diameter) ([11]; 3 mg/kg peritoneally every day for 2 weeks, versus vehicle): significantly lower | inflammatory cell infiltration, synovial hyperplasia, and joint destruction (H&E) [11, 22]: lesser degrees | high salt-induced increase in Nfat5 mRNA expression [12]: neither mitigated | arthritis severity ([3]; 3 mg/kg peritoneally every day for 3 weeks from day 21): significantly decreased | serum levels of anti-type II collagen antibody, IL-6, and TNF-α ([3]; 3 mg/kg peritoneally, day 40): significantly decreased | inflammatory cell infiltration, synovial hyperplasia, and joint destruction [3, 22]: limited degree | number of anti-F4/80+ macrophages in joints [3, 22]: significantly lower | CIA development ([3]; oral 3 mg/kg every other day for 3 weeks from day 21 (data not shown)): failed to suppress | LPS-induced NFAT5 mRNA and protein expression ([13]; RAW 264.7, 0.8 μM, LPS 1 μg/ml): nearly completely blocked | translocation of NFAT5 into the nucleus ([13]; RAW 264.7, 0.8 μM, LPS 1 μg/ml 12 h): inhibited | LPS-stimulated increase in NFAT5 protein expression ([13]; RAW 264.7 macrophages, 0.5 μM, western blot): significantly suppressed | IC50 [4]: 100 nM | anti-NFAT5 activity relative to BBR ([4]; ratio of IC50 values, KRN2 versus BBR): 40 times | recruitment of NF-κB p65 to the Nfat5 promoter region [14]: nearly completely eliminated | ELK-dependent reporter (luciferase) activity [15]: not suppressed | NO production [16]: dose-dependently lowered | degradation of IκB [17]: nor blocked | phosphorylation and translocation of p65 [17]: neither influenced | mRNA and protein expression levels of IL-6, TNF-α, and GM-CSF ([5]; RAW 264.7, 0.8 μM, LPS 1 μg/ml): significantly decreased | expression level of iNOS ([5]; RAW 264.7, LPS 1 μg/ml 24 h, western blot): dose-dependently lowered | NF-κB p65 binding to Nfat5 promoter 1 [1]: dose-dependently inhibited | ROS [18]: neither ROS nor p38 MAPK activity was affected | CREB-dependent reporter (luciferase) activity [19]: not suppressed | p38 MAPK activity [20]: neither ROS nor p38 MAPK activity was affected | LPS-induced NFAT5 promoter activity ([21]; LPS 1 μg/ml 20 h): specifically repressed | high salt-induced NFAT5 promoter activity ([21]; NaCl 45 mM 20 h): failed to reduce
